Laboratory results reported in ChEMBL document CHEMBL1152813, “Synthesis of puromycin derivatives with backbone-elongated substrates and associated translation inhibitory activities” (Bioorg Med Chem, 2009).
pIC50: −log10 of the molar value.

Key:
[1] = Solubility in water; assay type: physicochemical; settings: buffer
Escherichia coli = test: Inhibition of firefly luciferase mRNA translation in Escherichia coli after 1 hr relative to control; assay type: functional
Method in brief: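 Reconstituted E. coli translation system translating firefly luciferase mRNA with CCPmn derivatives at 2.5–30 µM (2.5–120 µM for some), 1 h incubation. Luciferase activity (c.p.s.) read by luminescence counter; translation efficiency (%) set against a serial-dilution calibration of control luciferase translated without CCPmns; three independent experiments, standard deviations.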

Structure (SMILES) | solubility [1] | pIC50 (Escherichia coli)
C[C@H](CN)C(=O)N[C@H]1[C@@H](O)[C@H](n2cnc3c(N(C)C)ncnc32)O[C@@H]1COP(=O)(O)O | Soluble | 
C[C@H](CO)C(=O)N[C@H]1[C@@H](O)[C@H](n2cnc3c(N(C)C)ncnc32)O[C@@H]1COP(=O)(O)O | Soluble | 
CC(=O)N[C@H]1[C@@H](O)[C@H](n2cnc3c(N(C)C)ncnc32)O[C@@H]1COP(=O)(O)O | Soluble | 
CC(=O)N[C@H]1[C@@H](O)[C@H](n2cnc3c(N(C)C)ncnc32)O[C@@H]1COP(=O)(O)O[C@H]1[C@@H](O)[C@H](n2ccc(N)nc2=O)O[C@@H]1COP(=O)(O)O[C@H]1[C@@H](O)[C@H](n2ccc(N)nc2=O)O[C@@H]1CO | Soluble | 4.18

Second part, the compound after the results:

solubility [1] | pIC50 (Escherichia coli) | Structure (SMILES)
Soluble | 4.92 | C[C@H](CO)C(=O)N[C@H]1[C@@H](O)[C@H](n2cnc3c(N(C)C)ncnc32)O[C@@H]1COP(=O)(O)O[C@H]1[C@@H](O)[C@H](n2ccc(N)nc2=O)O[C@@H]1COP(=O)(O)O[C@H]1[C@@H](O)[C@H](n2ccc(N)nc2=O)O[C@@H]1CO
Soluble | 4.48 | C[C@H](CN)C(=O)N[C@H]1[C@@H](O)[C@H](n2cnc3c(N(C)C)ncnc32)O[C@@H]1COP(=O)(O)O[C@H]1[C@@H](O)[C@H](n2ccc(N)nc2=O)O[C@@H]1COP(=O)(O)O[C@H]1[C@@H](O)[C@H](n2ccc(N)nc2=O)O[C@@H]1CO
Soluble | 5.30 | COc1ccc(C[C@H](N)C(=O)N[C@H]2[C@@H](O)[C@H](n3cnc4c(N(C)C)ncnc43)O[C@@H]2COP(=O)(O)O[C@H]2[C@@H](O)[C@H](n3ccc(N)nc3=O)O[C@@H]2COP(=O)(O)O[C@H]2[C@@H](O)[C@H](n3ccc(N)nc3=O)O[C@@H]2CO)cc1
Insoluble |  | CN(C)c1ncnc2c1ncn2[C@@H]1O[C@H](CO)[C@@H](NC(=O)CCO)[C@H]1O
